The record followed here is PubChem BioAssay AID686992 (Broad Institute, 2013).

Values joined by “and” are separate entries in the source; they are usually repeats but may differ in a detail not shown here. Identical values can stand only once. About 960 (0.37%) of roughly 260,000 compounds were called active. The sample holds actives, similar compounds and a random draw of the others, so the mix is not that of the screen.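 Rule for the calls: active = mean E-selectin-positive cell signal at least 10% of the positive control, reached in at least 60% of replicates, without over 20% cell loss; inconclusive = no rule given, readout overlaps actives, possibly toxicity-flagged; inactive = the rest, including those meeting only one limit.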

Chain of E-selectin (Homo sapiens) (P16581 whole entry, looked up): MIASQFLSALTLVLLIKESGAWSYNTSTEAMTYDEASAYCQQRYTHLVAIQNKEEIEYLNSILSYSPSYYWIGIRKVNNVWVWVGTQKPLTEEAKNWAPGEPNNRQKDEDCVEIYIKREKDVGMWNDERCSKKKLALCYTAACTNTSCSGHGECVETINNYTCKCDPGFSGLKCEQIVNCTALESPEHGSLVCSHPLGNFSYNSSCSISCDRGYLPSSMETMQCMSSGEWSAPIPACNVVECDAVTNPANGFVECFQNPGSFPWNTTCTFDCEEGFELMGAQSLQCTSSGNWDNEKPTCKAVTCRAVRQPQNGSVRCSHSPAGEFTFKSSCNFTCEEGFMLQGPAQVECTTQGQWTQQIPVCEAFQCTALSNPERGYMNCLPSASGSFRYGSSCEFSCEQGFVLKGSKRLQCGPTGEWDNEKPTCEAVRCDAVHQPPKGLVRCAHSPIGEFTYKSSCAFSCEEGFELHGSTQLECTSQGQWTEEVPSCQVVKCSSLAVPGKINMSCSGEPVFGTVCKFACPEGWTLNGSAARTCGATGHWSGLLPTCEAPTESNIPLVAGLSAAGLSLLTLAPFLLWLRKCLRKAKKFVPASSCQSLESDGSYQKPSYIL

This assay concerns the target E-selectin (Homo sapiens) (UniProt P16581). Put plainly: inducers of endothelial E-selectin expression – imaging, HUVEC, immunofluorescence imaging, single point, primary screen (AID 686992).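 Note: signal is the percent of cells scored E-selectin positive by PE staining.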 Conditions: at 7.58 µM, active compounds read high, normalized: neutral wells 0, TNF-alpha wells 100. In short, it runs like this:
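Assay system: HUVEC, human umbilical vein endothelial cells / Amount: 3,000 HUVEC/well / Controls: TNF-alpha positive control, DMSO neutral control / Compound dosing: single concentration / Medium: EGM-2 over gelatin coat / Evaluation: percent E-selectin-positive cells / Signal: immunofluorescence imaging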
For the compound `COc1ccc2c3c([nH]c2c1)[C@@H](CO)N(C)CC31CCN(S(=O)(=O)c2ccc(C)cc2)CC1`, the activation was -0.271% (inactive).

Take `O=S(=O)(NCC1CC1)c1ccc(F)c(Cl)c1`: the activation is -0.0605% (inactive).

As to `COCCCNC(=O)C[C@H]1C[C@@]2(C(=O)OC)C(=C[C@H](C(C)(C)C)O[C@@H]2C)N(Cc2ccc3c(c2)OCO3)C1=O`, the activation is -0.0885% (inactive).

Take `COc1ccccc1-c1ccc([C@H]2[C@H](CO)N(C(=O)C3CC3)C23CN(C(C)=O)C3)cc1`: the activation is -0.188% (inactive).

On to `CCNS(=O)(=O)c1ccc(CCC(=O)N2CCN(c3ccc(OC)cc3)CC2)cc1`, for which the activation is 31.3% (active).

Turning to `O=C(c1ccco1)N1CCN(C(=S)Nc2cc(F)cc(F)c2)CC1`, the activation is -1.13% (inactive).

In the case of `C[C@H]1CN([C@@H](C)CO)C(=O)Cc2cc(NC(=O)Cc3cn(C)c4ccccc34)ccc2O[C@@H]1CN(C)Cc1ccccc1`, the activation is 0.509% (inactive).

For the compound `COc1ccc(S(=O)(=O)N(C)C[C@H]2Oc3ccc(NC(=O)Nc4c(C)noc4C)cc3CC(=O)N([C@@H](C)CO)C[C@H]2C)cc1`, the activation is -4.24% (inactive).

Regarding `CNC(=O)C1CN(C(=O)c2cccc(S(=O)(=O)N3CCc4ccccc43)c2)c2ccccc2O1` (stereo unspecified), the activation was -0.207% (inactive).

For `CC1COc2ccccc2N1S(=O)(=O)c1ccccc1` (stereo unspecified), the activation was 0.485% (inactive).

Take `CCOCCCn1c(NN)nc2ccccc2c1=O`: the activation is -0.132% (inactive).

Regarding `C[C@H](CO)N1C[C@H](C)[C@H](CN(C)Cc2ccc(C(=O)O)cc2)Oc2ccc(NC(=O)NC3CCCCC3)cc2C1=O`, the activation was 1.59% (inactive).

As for `CO[C@H]1CN(C)C(=O)c2ccc(NC(C)=O)cc2OC[C@@H](C)N(C(=O)c2ccncc2)C[C@@H]1C`, the activation was 0.486% (inactive).

Turning to `O=C(c1ccccc1)N1C[C@@H]2[C@H](c3ccccc31)[C@@H](CO)N2Cc1cc(F)ccc1F`, the activation is 0.162% (inactive).

As for `C[C@@H]1CN([C@H](C)CO)C(=O)c2c(c3ccccc3n2C)-c2ccccc2CO[C@@H]1CN(C)Cc1ccccc1C(F)(F)F`, the activation was 30.5% (active).

With `Nc1nc2c(ncn2[C@@H]2O[C@H](C(=O)N[C@@H](Cc3ccccc3)C(=O)NCc3ccccc3)[C@@H](O)[C@H]2O)c(=O)[nH]1`, the activation is -0.0025% (inactive).

As for `CCCNC(=O)c1cc2c(c(-c3cccc(-c4ccc(C#N)cc4)c3)n1)[C@@H](CCO)N(C(=O)CC)C2`, the activation was 1.79% (inactive).

Consider `O=C(c1ccc(F)cc1)N1CC(=O)N2[C@@H](CO)[C@@H](c3ccc(C#Cc4ccc(F)cc4)cc3)[C@@H]2C1`, for which the activation is -0.811% (inactive).

With `O=C(Cc1ccc(-n2c(=O)c3sccc3n(Cc3ccc(F)cc3)c2=O)cc1)NCc1ccco1`, the activation was 159% (active).

For `COC(=O)C(C)NC(=O)COc1ccc2ccccc2c1` (stereo unspecified), the activation is 0.228% (inactive).

Turning to `C[C@@H]1CN([C@@H](C)CO)C(=O)Cc2cc(NC(=O)C3CC3)ccc2O[C@@H]1CN(C)S(C)(=O)=O`, the activation was -0.338% (inactive).

Turning to `CN(Cc1cccc2ncccc12)C(=O)CC1C(=O)NCCN1Cc1ccc(F)cc1` (stereo unspecified), the activation is 365% (active).

Take `C[C@H](CO)N1C[C@H](C)[C@@H](CN(C)C(=O)Nc2cccc3ccccc23)Oc2c(NS(=O)(=O)c3ccccc3)cccc2C1=O`: the activation is -0.43% (inactive).

On to `Cc1nc(-c2ccc(F)cc2)c(CC(=O)N2CCN(S(=O)(=O)c3ccc(F)cc3)CC2)s1`, for which the activation is -0.541% (inactive).

Consider `CC(=O)OCC1(O)CC23CCC4c5ccoc5CCC4(C)C2CCC1C3` (stereo unspecified), for which the activation was 0.708% (inactive).

As to `CC(C)NC(=O)N(C)C[C@H]1Oc2ccc(NC(=O)CCC(F)(F)F)cc2CC(=O)N([C@@H](C)CO)C[C@@H]1C`, the activation was 50.4% (active).

For `O=C(NC1CCCC1)[C@@H]1[C@@H](CO)[C@@H]2Cn3c(ccc(-c4ccc(F)cc4)c3=O)[C@H]1N2Cc1cocn1`, the activation was 0.192% (inactive).

Take `Cc1ccc(S(=O)(=O)N(C)C[C@@H]2Oc3c(NC(=O)Nc4ccccc4)cccc3C(=O)N([C@H](C)CO)C[C@H]2C)cc1`: the activation is 0.069% (inactive).

On to `COC(=O)C[C@H]1CC[C@H]2[C@@H](COc3ccc(NC(=O)Nc4cccc(F)c4)cc3C(=O)N2C)O1`, for which the activation was -0.114% (inactive).

Turning to `COc1cc(OC)cc(-c2cc3ccc(F)cc3cn2)c1`, the activation is 0.221% (inactive).

For `C[C@@H]1CN([C@@H](C)CO)C(=O)c2cc(Br)cnc2O[C@@H]1CN(C)C(=O)C1CCCCC1`, the activation is -0.284% (inactive) and 0.234% (inactive).

Turning to `Cc1ccc(C)c(C(O)c2ncc(-c3cccc4ccccc34)[nH]2)c1` (stereo unspecified), the activation is -0.22% (inactive).

As to `NC(=S)NN=Cc1ccc(OC(=O)COc2cc(Cl)c(Cl)cc2Cl)cn1`, the activation was 0.0825% (inactive).

For `O=S(=O)(NCCCN1CCOCC1)c1ccc(F)c(Cl)c1`, the activation was 82.5% (active).

For the compound `Cc1nc(N2CCN(c3ccccn3)CC2)c2c(C)c(C(=O)Nc3ccc(F)cc3)sc2n1`, the activation was 86% (active).

Take `C=CCC[C@H](CCCCC)OC(=O)/C=C/[C@H](O)[C@@H](O)C[C@@H](O)CC=C`: the activation is -5.32% (inactive).

As for `C[C@@H]1CN([C@H](C)CO)C(=O)c2cc(NC(=O)Nc3ccc4c(c3)OCO4)ccc2O[C@@H]1CN(C)Cc1ccc(C(F)(F)F)cc1`, the activation was 0.0795% (inactive).

Consider `Cc1ccc(CSc2nc(-c3ccccc3)c(C#N)c(=O)[nH]2)cc1`, for which the activation is 2.35% (inactive).

Consider `CNS(=O)(=O)c1ccc(NC(=O)C2CC(=O)N(c3ccc(Cl)cc3)C2)cc1` (stereo unspecified), for which the activation is 35.7% (active).

On to `CCCc1ccc(S(=O)(=O)N2CCN(C(=O)c3cc(C)on3)CC2)cc1`, for which the activation was -0.187% (inactive).

In the case of `C[C@@H]1CN([C@H](C)CO)C(=O)c2cccc(NC(=O)Nc3cccc4ccccc34)c2O[C@@H]1CN(C)C(=O)Nc1cccc2ccccc12`, the activation was -0.224% (inactive).

On to `Cc1nc(N2CCC(C)CC2)c2c(C)c(C(=O)Nc3cc(F)ccc3C)sc2n1`, for which the activation is 0.651% (inactive).

Consider `O=C1[C@@H](c2ccccc2)[C@@H](c2ccccc2)N1c1ccccc1`, for which the activation was -0.064% (inactive).

For the compound `COC(=O)[C@@H]1[C@@H](CO)[C@@H]2Cn3c(ccc(-c4ccc(OC)cc4)c3=O)[C@@H]2N1C`, the activation is 0.459% (inactive).

With `O=Cc1cn(Cc2ccccc2)nc1-c1cccnc1`, the activation was 2.7% (inactive).

In the case of `CCC(=O)N1CC2(C1)[C@H](c1ccc(-c3ccc(C)cc3)cc1)[C@H](CO)N2S(C)(=O)=O`, the activation is -0.277% (inactive).

For `C[C@@H]1CN([C@H](C)CO)C(=O)Cc2cc(NC(=O)Nc3ccccc3)ccc2O[C@H]1CN(C)Cc1ccc(Cl)c(Cl)c1`, the activation is 0.392% (inactive).

As for `Cc1cc(C)n2c(Nc3c(C)cccc3C)c(CCc3ccccc3)nc2n1`, the activation was 0.0345% (inactive).

For the compound `Cc1ccc(C)c(NC(=O)CN(C)C(=O)COc2ccc3ccccc3c2)c1`, the activation was -0.121% (inactive).

For the compound `Cc1c(C(=O)Nc2cccc(-c3nnc4n3CCCCC4)c2)oc2ccccc12`, the activation is -1.41% (inactive).

In the case of `COc1ccc(NC(=O)N(C)C[C@@H]2OCCCC[C@@H](C)Oc3ccc(NS(C)(=O)=O)cc3C(=O)N([C@@H](C)CO)C[C@H]2C)cc1`, the activation was 0.098% (inactive).

For `COC(=O)c1ccc2nc(-c3ccc(Cl)cc3)c(Cc3cccc(F)c3)n2c1`, the activation is -0.152% (inactive).

For `O=C(NC[C@H]1[C@@H](c2ccccc2)[C@H](CO)N1CC1CC1)c1cccnc1`, the activation was 0.036% (inactive).

With `COc1ccc(S(=O)(=O)N(C)C[C@@H]2Oc3ccc(NC(=O)Nc4c(C)noc4C)cc3C(=O)N([C@H](C)CO)C[C@@H]2C)cc1`, the activation was -0.053% (inactive).

Consider `COc1ccc(-c2nn(-c3ccccc3)cc2/C=N/Nc2ccccn2)cc1OC`, for which the activation is -1.26% (inactive).

As for `Cc1ccc(CSc2nc3[nH]ncc3c(=O)[nH]2)cc1`, the activation is 92.1% (active).

For the compound `CC(C)NC(=O)N(C)C[C@@H]1Oc2c(NC(=O)c3cnccn3)cccc2C(=O)N([C@@H](C)CO)C[C@@H]1C`, the activation was 88.4% (active).

`O=C(NC(=S)Nc1ncccn1)c1ccccc1Br`: the activation was -0.09% (inactive).

With `C[C@H]1CN([C@@H](C)CO)C(=O)c2cccc(NS(=O)(=O)c3cn(C)cn3)c2O[C@H]1CN(C)C(=O)Nc1ccc2c(c1)OCO2`, the activation is -9.5% (inactive).

With `C[C@@H](CN1C2=NC[C@@H](Cc3ccccc3)N2C[C@H]1Cc1ccc(O)cc1)NC(=O)CCC1CCCCC1`, the activation was -4.54% (inactive).

For the compound `COc1ccc(NC(=O)CCCOc2ccc(C(C)=O)cc2)cc1S(=O)(=O)N1CCCCC1`, the activation is -6.06% (inactive).

Regarding `C[C@@H]1CN([C@H](C)CO)C(=O)Cc2cc(NC(=O)Cc3cn(C)c4ccccc34)ccc2O[C@@H]1CN(C)Cc1ccc(C(F)(F)F)cc1`, the activation is 275% (active).

Take `C[C@@H]1CN([C@H](C)CO)C(=O)c2cccc(NC(=O)c3cnccn3)c2O[C@@H]1CN(C)Cc1ccncc1`: the activation is -11.9% (inactive).

As for `COCCn1c(SCC(=O)c2[nH]c(C)c(C(C)=O)c2C)nc2ccccc2c1=O`, the activation is -0.059% (inactive).

Regarding `C[C@@H]1CN([C@@H](C)CO)C(=O)Cc2cc(NC(=O)CCC(F)(F)F)ccc2O[C@@H]1CN(C)C(=O)Nc1cccc2ccccc12`, the activation is 0.23% (inactive).

Consider `CO[C@H]1CN(C)C(=O)c2cc(NC(=O)c3cc(C)on3)ccc2OC[C@@H](C)N(C(C)=O)C[C@H]1C`, for which the activation is -0.127% (inactive).

On to `CCCCCCCNC(=O)C1(CC2CC(c3cccc(Br)c3)=NO2)CCN(C(=O)c2cc(OCC)c(OCC)c(OCC)c2)CC1` (stereo unspecified), for which the activation was 0.076% (inactive).

As to `CCc1ccc(N2CC(C(=O)Nc3ccc(S(=O)(=O)Nc4nccs4)cc3)CC2=O)cc1` (stereo unspecified), the activation is 0.004% (inactive).

Turning to `COC(=O)C[C@@H]1CC[C@@H]2[C@@H](COc3ccc(NC(=O)C4CCOCC4)cc3C(=O)N2C)O1`, the activation was 0.061% (inactive).

Consider `CC(C)NC(=O)Nc1ccc2c(c1)C(=O)N([C@@H](C)CO)C[C@@H](C)[C@H](CN(C)Cc1ccc(-c3ccccc3)cc1)O2`, for which the activation was 0.764% (inactive).

Consider `COc1ccc(C2/C(=C(/O)c3ccccc3)C(=O)C(=O)N2C)c(OC)c1` (stereo unspecified), for which the activation was 0.122% (inactive).

For the compound `CN[C@H]1C[C@H]2c3cc(Oc4ccccc4C)ccc3CCN2C(=O)[C@H]1[C@H](C)O`, the activation was -1.54% (inactive).

Consider `C[C@H]1CN([C@@H](C)CO)C(=O)c2cccc(NS(=O)(=O)c3cn(C)cn3)c2O[C@@H]1CN(C)C(=O)Nc1ccc(F)cc1`, for which the activation was 46.9% (active).

In the case of `COc1ccc(C2=NN(C(=O)c3ccccc3C(=O)O)C(c3ccccc3O)C2)cc1` (stereo unspecified), the activation was 55.5% (active).

For `COc1ccc(CCCNC(=O)C2Cc3c(-c4cccc(C(N)=O)c4)ccnc3O2)cc1` (stereo unspecified), the activation was 0.751% (inactive).

Consider `CC(C)NC(=O)Nc1ccc2c(c1)C(=O)N([C@@H](C)CO)C[C@@H](C)[C@H](CN(C)Cc1ccc(C(=O)O)cc1)O2`, for which the activation was 56.9% (active).
